Activity calls are given as the source filed them. Square brackets hold non-standard residues; d marks the D form. Peptide text beside a SMILES is read from it.
Experiments:
[1] = system: HEK293T; assay: Inhibition of human c-YFP fused CB1R/n-YFP fused 5HT2A receptor heterodimer formation expressed in HEK293T cells assessed as increase in pERK level preincubated for 15 mins followed by WIN 55,212-2 stimulation for 7 mins by microplate reader method; assay type: cell-based; conditions: time 22.0 min
[2] = system: HEK293T; assay: Inhibition of human c-YFP fused CB1R/n-YFP fused 5HT2A receptor heterodimer formation expressed in HEK293 cells assessed as increase in pERK level preincubated for 15 mins followed by DOI stimulation for 7 mins by microplate reader method; assay type: cell-based; conditions: time 22.0 min
[3] = system: HEK293T; assay: Inhibition of human c-YFP fused CB1R/n-YFP fused 5HT2A receptor heterodimer formation expressed in HEK293T cells assessed as decrease in forskolin induced cAMP level preincubated for 15 mins forskolin and WIN 55,212-2 stimulation and measured after 15 mins by HTRF assay; assay type: cell-based; conditions: time 30.0 min
[4] = system: HEK293T; assay: Inhibition of human c-YFP fused CB1R/n-YFP fused 5HT2A receptor heterodimer formation expressed in HEK293T cells assessed as decrease in forskolin induced cAMP level preincubated for 15 mins forskolin and DOI stimulation and measured after 15 mins by HTRF assay; assay type: cell-based; conditions: time 30.0 min
[5] = system: HEK293T; assay: Inhibition of human c-YFP fused CB1R/n-YFP fused 5HT2A receptor heterodimer formation transfected in human HEK293T cells at 4 uM incubated for 4 hrs by BIFC assay; assay type: cell-based
Method in brief: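 HEK-293T cells were cotransfected 48 h with 5HT2AR-cYFP and CB1R-nYFP (4 μg cDNA each, polyethylenimine), then treated with 4 μM peptide or vehicle for 4 h at 37 °C. Reconstituted YFP Venus was read on 20 μg protein at 530 nm emission with 400 nm excitation, minus the fluorescence of non-expressing cells. Mean ± SEM, n = 10–30.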

[6] = system: BEND3; assay: Induction of BBB translocation in mouse BEND3 cells measured after 24 hrs by fluorescence analysis; assay type: functional, cell-based
Method in brief: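 5(6)-Carboxyfluorescein-labeled peptides were applied to a transwell BBB model of bEnd.3 cells. Translocation (%) was measured as fluorescence in the basolateral chamber after 24 h, with a trans-BBB peptide as positive control. Barrier integrity was checked afterward by FD4 dextran permeability. Mean ± SEM, n = 3–6, independent cultures on different days.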

[7] = system: Mus musculus; assay: Protection against THP-induced amnesic effect in mouse assessed as reduction in memory impairment at 20 mg/kg, iv pretreated for 30 mins followed by THP addition; assay type: functional, organism-based
Method in brief: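 V-maze novel object recognition. Day 1 was 9 min habituation. Day 2 was 9 min training with two identical objects. Peptide was given IV (20 mg/kg) or orally (5, 10, 20 mg/kg) right after training, then IP THC 3 mg/kg or vehicle 30 min later. The 9 min test came 24 h later with one object replaced. Discrimination index = (novel − familiar)/total exploration time; exploration meant the nose oriented within 2 cm of the object. Fisher LSD.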

[8] = Drug internalization in mouse BEND3 cells by confocal microscopic analysis; assay type: ADME, cell-based
Method in brief: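 bEnd.3 mouse brain endothelial cells were exposed to 5(6)-carboxyfluorescein-labeled peptides and counterstained with Hoechst 33342 and CellMask Deep Red membrane stain. Imaging used point-scanning confocal microscopy with a 63× oil objective, 405 nm excitation for the stains and 488 nm for the peptide.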

[9] = system: Mus musculus; assay: Analgesic activity in mouse assessed as pain response at 20 mg/kg, iv pretreated with compound for 30 mins followed by THP addition and measured after 60 mins by hot plate test; assay type: functional, organism-based; conditions: time 90.0 min
Method in brief: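 Mice got peptide or vehicle IV (20 mg/kg) or orally by gavage (5, 10, 20 mg/kg) 30 min before IP THC 10 mg/kg (vehicle 5% ethanol, 5% Cremophor-EL, 90% saline). Latency to jump on a 52 ± 0.5 °C hot plate was read 60 min after THC, with a 240 s cutoff. Mean ± SEM, n = 10–12 (IV) or 5–8 (oral); Fisher LSD.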

COc1cccc([C@H](O)C2CCN(CCc3ccc(F)cc3)CC2)c1OC
inactive: inhibition [1] | inhibition [2] | inhibition [3] | inhibition [4]

Cc1c(C(=O)NN2CCCCC2)nn(-c2ccc(Cl)cc2Cl)c1-c1ccc(Cl)cc1
inactive: inhibition [1] | inhibition [2] | inhibition [3] | inhibition [4]

CC[C@H](C)[C@H](NC(=O)[C@@H](NC(=O)[C@@H]1CCCN1C(=O)[C@H](CC(N)=O)NC(=O)[C@@H](NC(=O)[C@@H](NC(=O)[C@H](CO)NC(=O)[C@H](CC(N)=O)NC(=O)[C@H](CC(C)C)NC(=O)[C@H](CC(C)C)NC(=O)[C@H](CS)NC(=O)[C@H](CC(C)C)NC(=O)[C@H](CCSC)NC(=O)[C@H](CO)NC(=O)[C@H](CS)NC(=O)[C@H](Cc1ccccc1)NC(=O)[C@H](C)NC(=O)[C@H](Cc1ccccc1)NC(=O)[C@@H](NC(=O)[C@@H](NC(=O)[C@H](CCCCN)NC(=O)[C@@H](NC(=O)[C@@H](N)CC(C)C)[C@@H](C)CC)[C@@H](C)O)C(C)C)[C@@H](C)O)C(C)C)[C@@H](C)CC)C(=O)N[C@@H](Cc1ccc(O)cc1)C(=O)N[C@@H](C)C(=O)N[C@@H](CC(C)C)C(=O)N[C@@H](CCCNC(=N)N)C(=O)NCC(=O)N[C@@H](CCCNC(=N)N)C(=O)N[C@@H](CCCCN)C(=O)N[C@@H](CCCCN)C(=O)N[C@@H](CCCNC(=N)N)C(=O)N[C@@H](CCCNC(=N)N)C(=O)N[C@@H](CCC(N)=O)C(=O)N[C@@H](CCCNC(=N)N)C(=O)N[C@@H](CCCNC(=N)N)C(=O)N[C@@H](CCCNC(=N)N)C(N)=O (H-LIKTVFAFCSMLCLLNSTVNPIIYALRGRKKRRQRRR-NH2)
inactive: inhibition [1] | inhibition [2] | inhibition [3] | inhibition [5]

CC[C@@H](C)[C@@H](NC(=O)CNC(=O)[C@@H](C)NC(=O)[C@H](Cc1c[nH]c2ccccc12)NC(=O)[C@H](CC(C)C)NC(=O)[C@@H](NC(=O)[C@H](Cc1ccc(O)cc1)NC(=O)[C@H](CCSC)NC(=O)[C@H](Cc1ccc(O)cc1)NC(=O)[C@H](C)NC(=O)[C@H](Cc1ccc(O)cc1)NC(=O)[C@@H](N)C(C)C)[C@@H](C)CC)C(=O)N[C@H](CC(C)C)C(=O)N[C@H](CCCCN)C(=O)N[C@H](CCCNC(=N)N)C(=O)N[C@H](Cc1c[nH]c2ccccc12)C(N)=O (H-VYAYMYILW[dA]G[dI][dL][dK][dR][dW]-NH2)
active: inhibition [1] | inhibition [2] | Activity [6] | inhibition [3] | inhibition [4]

CC[C@H](C)[C@H](NC(=O)[C@H](Cc1ccc(O)cc1)NC(=O)[C@H](CCSC)NC(=O)[C@H](Cc1ccc(O)cc1)NC(=O)[C@H](C)NC(=O)[C@H](Cc1ccc(O)cc1)NC(=O)[C@@H](N)C(C)C)C(=O)N[C@@H](CC(C)C)C(=O)N[C@@H](Cc1c[nH]c2ccccc12)C(=O)N[C@H](CO)C(=O)N[C@H](CCCCN)C(=O)N[C@H](CO)C(=O)N[C@H](CCCCN)C(=O)N[C@H](CO)C(=O)N[C@H](CCCCN)C(N)=O (H-VYAYMYILW[dS][dK][dS][dK][dS][dK]-NH2)
active: inhibition [1] | inhibition [2] | Activity [6] | inhibition [3] | inhibition [4]

CC[C@@H](C)[C@@H](NC(=O)CNC(=O)[C@@H](C)N)C(=O)N[C@H](CC(C)C)C(=O)N[C@H](CCCCN)C(=O)N[C@H](CCCNC(=N)N)C(=O)N[C@H](Cc1c[nH]c2ccccc12)C(=O)N[C@@H](CCCCN)C(=O)N[C@H](C(=O)N[C@@H](CC(C)C)C(=O)N[C@H](C(=O)N[C@@H](CC(C)C)C(=O)N[C@H](C(=O)N[C@@H](CC(C)C)C(=O)N[C@H](C(=O)N[C@H](C(N)=O)C(C)C)C(C)C)[C@@H](C)CC)C(C)C)[C@@H](C)O (H-[dA]G[dI][dL][dK][dR][dW]KTLVLILVV-NH2)
active: inhibition [1] | inhibition [2] | Activity [6] | inhibition [3] | inhibition [4]

CC[C@@H](C)[C@@H](NC(=O)CNC(=O)[C@@H](C)N)C(=O)N[C@H](CC(C)C)C(=O)N[C@H](CCCCN)C(=O)N[C@H](CCCNC(=N)N)C(=O)N[C@H](Cc1c[nH]c2ccccc12)C(=O)N[C@@H](C(=O)N[C@@H](C(=O)N[C@H](CC(C)C)C(=O)N[C@@H](C(=O)N[C@H](CC(C)C)C(=O)N[C@@H](C(=O)N[C@H](CC(C)C)C(=O)N[C@@H](C(=O)N[C@H](CCCCN)C(N)=O)[C@H](C)O)C(C)C)[C@H](C)CC)C(C)C)C(C)C (H-[dA]G[dI][dL][dK][dR][dW][dV][dV][dL][dI][dL][dV][dL][dT][dK]-NH2)
inactive: Activity [7]
active: Activity [6] | Activity [9] | inhibition [5]
Active: Drug uptake [8]

CC[C@H](C)[C@H](NC(=O)[C@H](CC(C)C)NC(=O)[C@@H](NC(=O)[C@H](CC(C)C)NC(=O)[C@@H](NC(=O)[C@H](CCCCN)NC(=O)[C@@H](CCCCN)NC(=O)[C@@H](CO)NC(=O)[C@@H](CCCCN)NC(=O)[C@@H](CO)NC(=O)[C@@H](CCCCN)NC(=O)[C@H](N)CO)[C@@H](C)O)C(C)C)C(=O)N[C@@H](CC(C)C)C(=O)N[C@H](C(=O)N[C@H](C(N)=O)C(C)C)C(C)C (H-[dS][dK][dS][dK][dS][dK]KTLVLILVV-NH2)
active: inhibition [1] | inhibition [2] | Activity [6] | inhibition [3] | inhibition [4]

H-AGILKRWKTLVLILVV-NH2
active: inhibition [1] | inhibition [2] | inhibition [3] | inhibition [4]

H-ETYLMFWIGVTSVLLLFIVYAYMYILWGRKKRRQRRR-NH2
active: inhibition [1] | inhibition [2] | inhibition [3] | inhibition [5]

H-GRKKRRQRRRKTLVLILVV-NH2
active: inhibition [1] | inhibition [2] | inhibition [3] | inhibition [4] | inhibition [5]

H-GRKKRRQRRRKTLVLILVVLIICWGPLLAIMVYDVF-NH2
active: inhibition [1] | inhibition [2] | inhibition [3] | inhibition [5]

H-RKRKTLVLILVV-NH2
active: inhibition [1] | inhibition [2] | inhibition [3] | inhibition [4]

H-SKSKSKKTLVLILVV-NH2
active: inhibition [1] | inhibition [2] | inhibition [3] | inhibition [4]

H-VYAYMYILWAGILKRW-NH2
active: inhibition [1] | inhibition [2] | inhibition [3] | inhibition [4]

H-VYAYMYILWGRKKRRQRRR-NH2
active: inhibition [1] | inhibition [2] | inhibition [3] | inhibition [4] | inhibition [5]

H-VYAYMYILWRKR-NH2
active: inhibition [1] | inhibition [2] | inhibition [3] | inhibition [4]

H-VYAYMYILWSKSKSK-NH2
active: inhibition [1] | inhibition [2] | inhibition [3] | inhibition [4]
